Experimental data reported in ChEMBL document CHEMBL2396529, “Synthesis and anticancer mechanism investigation of dual Hsp27 and tubulin inhibitors” (J Med Chem, 2013).
The source made the active and inactive calls. The rule behind the calls is not given here.

Tests used:
SK-BR-3 [1] = experiment: Effect on STAT3 protein level human SKBR3 cells at 5 to 15 nM after 24 hrs by Western blotting analysis; type: functional, cell-based
SK-BR-3 [2] = experiment: Cell cycle arrest in human SKBR3 cells assessed as accumulation at G1 phase at 1 nM after 24 hrs by propidium iodide staining-based FACS flow cytometric analysis (reference value: 69.63%); type: functional
SK-BR-3 [3] = experiment: Cell cycle arrest in human SKBR3 cells assessed as accumulation at S phase at 1 nM after 24 hrs by propidium iodide staining-based FACS flow cytometric analysis (reference value: 16.34%); type: functional
SK-BR-3 [4] = experiment: Induction of apoptosis in human SKBR3 cells assessed as increase in cleaved PARP protein level at 5 to 15 nM after 24 hrs by Western blotting analysis; type: functional, cell-based
Outline: (§1)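 SKBR-3 cells treated 24 h with 5, 10 and 15 nM against DMSO. Lysates (60 μg protein) resolved on 10% SDS-PAGE, transferred to PVDF, blocked in 5% milk/PBST and immunoblotted for cleaved caspase 3 and cleaved PARP with an HRP secondary.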

SK-BR-3 [5] = experiment: Cell cycle arrest in human SKBR3 cells assessed as accumulation at subG1 phase at 50 nM after 24 hrs by propidium iodide staining-based FACS flow cytometric analysis (reference value: 3.23%); type: functional
Bos taurus [6] = organism: Bos taurus; experiment: Inhibition of bovine brain tubulin polymerization at 1 uM after 15 mins by spectrophotometric analysis relative to control in presence of GTP
SK-BR-3 [7] = experiment: Effect on EIF4E protein level human SKBR3 cells at 5 to 15 nM after 24 hrs by Western blotting analysis; type: functional, cell-based
SK-BR-3 [8] = experiment: Cell cycle arrest in human SKBR3 cells assessed as accumulation at G2/M phase at 50 nM after 24 hrs by propidium iodide staining-based FACS flow cytometric analysis (reference value: 10.77%); type: functional
SK-BR-3 [9] = experiment: Cell cycle arrest in human SKBR3 cells assessed as accumulation at G1 phase at 50 nM after 24 hrs by propidium iodide staining-based FACS flow cytometric analysis (reference value: 69.63%); type: functional
SK-BR-3 [10] = experiment: Cell cycle arrest in human SKBR3 cells assessed as accumulation at G2/M phase at […] after 24 hrs by propidium iodide staining-based FACS flow cytometric analysis (reference value: 10.77%); type: functional
SK-BR-3 [11] = experiment: Cell cycle arrest in human SKBR3 cells assessed as accumulation at G1 phase at […] after 24 hrs by propidium iodide staining-based FACS flow cytometric analysis (reference value: 69.63%); type: functional
SK-BR-3 [12] = experiment: Cell cycle arrest in human SKBR3 cells assessed as accumulation at subG1 phase at 1 nM after 24 hrs by propidium iodide staining-based FACS flow cytometric analysis (reference value: 3.23%); type: functional
SK-BR-3 [13] = experiment: Cell cycle arrest in human SKBR3 cells assessed as accumulation at S phase at 5 nM after 24 hrs by propidium iodide staining-based FACS flow cytometric analysis (reference value: 16.34%); type: functional
SK-BR-3 [14] = experiment: Cell cycle arrest in human SKBR3 cells assessed as accumulation at S phase at […] after 24 hrs by propidium iodide staining-based FACS flow cytometric analysis (reference value: 16.34%); type: functional
SK-BR-3 [15] = experiment: Cell cycle arrest in human SKBR3 cells assessed as accumulation at G1 phase at 5 nM after 24 hrs by propidium iodide staining-based FACS flow cytometric analysis (reference value: 69.63%); type: functional
SK-BR-3 [16] = experiment: Antiproliferative activity against human SKBR3 cells after 48 hrs by MTT assay; type: functional, cell-based; settings: SK-BR-3, 48 h
Outline: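 MTT assay on SKBR-3 cells (RPMI 1640, 10% heat-inactivated FBS, 37 °C, 5% CO2), seeded 24 h before dosing, then exposed 48 h to a concentration series in DMSO (final ≤0.1%) with vehicle-matched controls. Afterwards 0.5 mg/mL MTT for 2 h, formazan dissolved in DMSO, A570 read, six replicates. IC50 from nonlinear regression.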

SK-BR-3 [17] = experiment: Induction of HSP27 phosphorylation in human SKBR3 cells at 5 to 15 nM after 24 hrs by Western blotting analysis; type: functional, cell-based
Outline: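 SKBR-3 cells exposed to 5, 10 and 15 nM for 24 h against DMSO, then lysed, sonicated and spun at 12000g for 10 min. 30 μg protein run on 10% SDS-PAGE and transferred to PVDF. Blocked with 5% milk in PBST, probed with specific primary antibodies and an HRP secondary. pHsp27 bands quantified and normalised to β-actin.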

[18] = target: Heat shock protein beta-1 (Homo sapiens) (UniProt P04792); experiment: Inhibition of HSP27 (unknown origin) assessed as increase in DTT-induced insulin B chain aggregation at 10 uM incubated for 5 mins prior to DTT-treatment measured after 30 mins by spectrophotometric analysis relative to control
SK-BR-3 [19] = experiment: Cell cycle arrest in human SKBR3 cells assessed as accumulation at subG1 phase at […] after 24 hrs by propidium iodide staining-based FACS flow cytometric analysis (reference value: 3.23%); type: functional
SK-BR-3 [20] = experiment: Effect on HER2 protein level human SKBR3 cells at 5 to 15 nM after 24 hrs by Western blotting analysis; type: functional, cell-based
SK-BR-3 [21] = experiment: Cell cycle arrest in human SKBR3 cells assessed as accumulation at G2/M phase at 5 nM after 24 hrs by propidium iodide staining-based FACS flow cytometric analysis (reference value: 10.77%); type: functional
Bos taurus [22] = organism: Bos taurus; experiment: Inhibition of bovine brain tubulin polymerization after 20 mins by spectrophotometric analysis in presence of GTP
SK-BR-3 [23] = experiment: Effect on HSP70 protein level human SKBR3 cells at 5 to 15 nM after 24 hrs by Western blotting analysis; type: functional, cell-based
SK-BR-3 [24] = experiment: Induction of apoptosis in human SKBR3 cells assessed as increase in cleaved caspase-3 protein level at 5 to 15 nM after 24 hrs by Western blotting analysis; type: functional, cell-based; outline: as §1
SK-BR-3 [25] = experiment: Effect on total HSP27 protein level human SKBR3 cells at 5 to 15 nM after 24 hrs by Western blotting analysis; type: functional, cell-based
SK-BR-3 [26] = experiment: Cell cycle arrest in human SKBR3 cells assessed as accumulation at S phase at 50 nM after 24 hrs by propidium iodide staining-based FACS flow cytometric analysis (reference value: 16.34%); type: functional
SK-BR-3 [27] = experiment: Cell cycle arrest in human SKBR3 cells assessed as accumulation at G2/M phase at 1 nM after 24 hrs by propidium iodide staining-based FACS flow cytometric analysis (reference value: 10.77%); type: functional
SK-BR-3 [28] = experiment: Cell cycle arrest in human SKBR3 cells assessed as accumulation at subG1 phase at 5 nM after 24 hrs by propidium iodide staining-based FACS flow cytometric analysis (reference value: 3.23%); type: functional
Bos taurus [29] = organism: Bos taurus; experiment: Inhibition of bovine brain tubulin polymerization at 100 nM after 15 mins by spectrophotometric analysis relative to control in presence of GTP
Bos taurus [30] = organism: Bos taurus; experiment: Inhibition of bovine brain tubulin polymerization at 10 nM after 15 mins by spectrophotometric analysis relative to control in presence of GTP

Heat shock protein beta-1 (Homo sapiens), sequence (P04792 whole entry): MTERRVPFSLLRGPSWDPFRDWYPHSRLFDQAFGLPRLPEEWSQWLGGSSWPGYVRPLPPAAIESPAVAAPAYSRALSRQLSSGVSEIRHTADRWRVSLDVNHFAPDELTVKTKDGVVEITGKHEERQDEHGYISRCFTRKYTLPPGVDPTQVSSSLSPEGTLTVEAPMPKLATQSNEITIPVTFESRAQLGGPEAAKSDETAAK

SMILES | Activity (SK-BR-3 [1]) | Activity (SK-BR-3 [2]) [%] | Activity (SK-BR-3 [3]) [%] | Activity (SK-BR-3 [4]) | inhibition (Bos taurus [6]) [%] | Activity (SK-BR-3 [7]) | Activity (SK-BR-3 [10]) [%] | Activity (SK-BR-3 [11]) [%] | Activity (SK-BR-3 [12]) [%] | Activity (SK-BR-3 [13]) [%] | Activity (SK-BR-3 [14]) [%] | Activity (SK-BR-3 [15]) [%] | IC50 (SK-BR-3 [16]) [nM] | Activity (SK-BR-3 [17]) | inhibition [18] [%] | Activity (SK-BR-3 [19]) [%] | Activity (SK-BR-3 [20]) | Activity (SK-BR-3 [21]) [%] | inhibition (Bos taurus [22]) | Activity (SK-BR-3 [23]) | other results
COc1ccc(OC)c(COc2cc(NC(=O)c3ccc(I)cc3)ccc2N(C)S(C)(=O)=O)c1 | inactive | 66.68 | 8.45 | Active | 64 | inactive | 8.1 | 60.08 | 14.73 | 9.51 | 9.49 | 51.84 | 1.21 | Active | 27 | 22.02 | inactive | 13.76 | Dose-dependent effect | inactive | Activity (SK-BR-3 [5]): 32.88%; Activity (SK-BR-3 [8]): 24.32%; Activity (SK-BR-3 [9]): 31.22%; Activity (SK-BR-3 [24]): Active; Activity (SK-BR-3 [25]): inactive; Activity (SK-BR-3 [26]): 11.39%; Activity (SK-BR-3 [27]): 9.24%; Activity (SK-BR-3 [28]): 24.27%
COc1ccc(C(=O)Nc2ccc(N(C)S(C)(=O)=O)c(OCc3cc(OC)ccc3OC)c2)cc1 | inactive | 61.21 | 8.71 | Active | 66 | inactive | 28.57 | 34.91 | 17.1 | 8.83 | 8.92 | 32.02 | 2.56 | Active | 9 | 27.43 | inactive | 25.47 | Dose-dependent effect | inactive | inhibition (Bos taurus [29]): 19%; Activity (SK-BR-3 [24]): Active; inhibition (Bos taurus [30]): 5%; Activity (SK-BR-3 [27]): 12.78%; Activity (SK-BR-3 [28]): 33.54%
